According to ChEMBL document CHEMBL3352593, “Tumor xenograft uptake of a pyrrole-imidazole (Py-Im) polyamide varies as a function of cell line grafted” (J Med Chem, 2014):

Key:
Tumour [1] = test: Drug level in tumor of human LNCAP cells xenografted NSG mouse at 20 nmol, ip after 24 hrs by liquid scintillation counting method; type: ADME, organism-based, Neoplasm; conditions: in vivo
Outline: (§1)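 Male NSG mice obtained at 8 weeks of age. Tumours engrafted subcutaneously with 2.5 M cells (viability ≥95% by trypan blue) in medium or 1:1 Matrigel; naive animals had no graft. Mice received 20 nmol C-14 polyamide per animal intraperitoneally. Tissues harvested 24 h later, solubilized, decolorized, and counted by liquid scintillation. Values are quench-corrected and normalized to organ weight; each tissue was analysed individually.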

Liver [2] = test: Drug level in liver of human LNCAP cells xenografted NSG mouse at 20 nmol, ip after 24 hrs by liquid scintillation counting method; type: ADME, organism-based; conditions: in vivo; outline: as §1
Tumour [3] = test: Drug level in tumor of human A549 cells xenografted NSG mouse at 20 nmol, ip after 24 hrs by liquid scintillation counting method; type: ADME, organism-based, Neoplasm; conditions: in vivo; outline: as §1
Kidney [4] = test: Drug level in kidney of human A549 cells xenografted NSG mouse at 20 nmol, ip after 24 hrs by liquid scintillation counting method; type: ADME, organism-based; conditions: in vivo; outline: as §1
Lung [5] = test: Drug level in lung of human A549 cells xenografted NSG mouse at 20 nmol, ip after 24 hrs by liquid scintillation counting method; type: ADME, organism-based; conditions: in vivo; outline: as §1
Tumour [6] = test: Drug level in tumor of human U251 cells xenografted NSG mouse at 20 nmol, ip after 24 hrs by liquid scintillation counting method; type: ADME, organism-based, Neoplasm, U-251; conditions: in vivo; outline: as §1
Kidney [7] = test: Drug level in kidney of naive NSG mouse at 20 nmol, ip after 24 hrs by liquid scintillation counting method; type: ADME, organism-based; conditions: in vivo; outline: as §1
Kidney [8] = test: Drug level in kidney of human A549 cells and human LNCAP cells xenografted NSG mouse at 20 nmol, ip after 24 hrs by liquid scintillation counting method; type: ADME, organism-based; conditions: in vivo; outline: as §1
Lung [9] = test: Drug level in lung of human LNCAP cells xenografted NSG mouse at 20 nmol, ip after 24 hrs by liquid scintillation counting method; type: ADME, organism-based; conditions: in vivo; outline: as §1
Lung [10] = test: Drug level in lung of human U251 cells xenografted NSG mouse at 20 nmol, ip after 24 hrs by liquid scintillation counting method; type: ADME, organism-based, U-251; conditions: in vivo; outline: as §1
Liver [11] = test: Drug level in liver of human U251 cells xenografted NSG mouse at 20 nmol, ip after 24 hrs by liquid scintillation counting method; type: ADME, organism-based, U-251; conditions: in vivo; outline: as §1
Liver [12] = test: Drug level in liver of human A549 cells xenografted NSG mouse at 20 nmol, ip after 24 hrs by liquid scintillation counting method; type: ADME, organism-based; conditions: in vivo; outline: as §1
Liver [13] = test: Drug level in liver of human A549 cells and human LNCAP cells xenografted NSG mouse at 20 nmol, ip after 24 hrs by liquid scintillation counting method; type: ADME, organism-based; conditions: in vivo; outline: as §1
Tumour [14] = test: Drug level in tumor of matrigel-negative human A549 cells xenografted NSG mouse at 20 nmol, ip measured 3 to 4 weeks past engraftment by liquid scintillation counting method; type: ADME, organism-based, Neoplasm; conditions: in vivo; outline: as §1
Tumour [15] = test: Drug level in tumor of matrigel-positive human A549 cells xenografted NSG mouse at 20 nmol, ip measured 3 to 4 weeks past engraftment by liquid scintillation counting method; type: ADME, organism-based, Neoplasm; conditions: in vivo; outline: as §1
Tumour [16] = test: Drug level in tumor of matrigel-negative human A549 cells xenografted NSG mouse at 20 nmol, ip measured 5 weeks past engraftment by liquid scintillation counting method; type: ADME, organism-based, Neoplasm; conditions: in vivo, 840 h; outline: as §1
Tumour [17] = test: Drug level in tumor of matrigel-positive human A549 cells xenografted NSG mouse at 20 nmol, ip measured 5 weeks past engraftment by liquid scintillation counting method; type: ADME, organism-based, Neoplasm; conditions: in vivo, 840 h; outline: as §1
Kidney [18] = test: Drug level in balb/c mouse kidney at 15 nmol, ip after 24 hrs by liquid scintillation counting method; type: ADME, organism-based; conditions: in vivo
Outline: (§2)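 Male balb/c mice given C-14-labelled polyamide (quantitated by scintillation counting before dosing) as a single 15 nmol intraperitoneal dose per animal. Organs collected 24 h later and solubilized at +65 °C for at least 12 h, then decolorized with H2O2. C-14 counted by liquid scintillation, quench-corrected and normalized to organ weight. N = 5, mean with standard deviation.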

Liver [19] = test: Drug level in balb/c mouse liver at 15 nmol, ip after 24 hrs by liquid scintillation counting method; type: ADME, organism-based; conditions: in vivo; outline: as §2
Bone marrow = test: Drug level in balb/c mouse bone marrow at 15 nmol, ip after 24 hrs by liquid scintillation counting method; type: ADME, organism-based; conditions: in vivo; outline: as §2
Spleen = test: Drug level in balb/c mouse spleen at 15 nmol, ip after 24 hrs by liquid scintillation counting method; type: ADME, organism-based; conditions: in vivo; outline: as §2
Pancreas = test: Drug level in balb/c mouse pancreas at 15 nmol, ip after 24 hrs by liquid scintillation counting method; type: ADME, organism-based; conditions: in vivo; outline: as §2
Brain = test: Drug level in balb/c mouse brain at 15 nmol, ip after 24 hrs by liquid scintillation counting method; type: ADME, organism-based; conditions: in vivo; outline: as §2
Liver [20] = test: Drug level in liver of matrigel-negative human A549 cells xenografted NSG mouse at 20 nmol, ip measured 5 weeks past engraftment by liquid scintillation counting method; type: ADME, organism-based; conditions: in vivo, 840 h, in the assay text read “matrigel-positive” for “matrigel-negative”; outline: as §1
Liver [21] = test: Drug level in liver of matrigel-positive human A549 cells xenografted NSG mouse at 20 nmol, ip measured 5 weeks past engraftment by liquid scintillation counting method; type: ADME, organism-based; conditions: in vivo, 840 h, in the assay text read “matrigel-negative” for “matrigel-positive”; outline: as §1

Drug uptake (Tumour [1]): 1.5 mg/kg | Drug uptake (Liver [2]): 1.04 mg/kg | Drug uptake (Tumour [3]): 0.23 mg/kg | Drug uptake (Kidney [4]): 0.27 mg/kg | Drug uptake (Lung [5]): 0.15 mg/kg | Drug uptake (Tumour [6]): 0.65 mg/kg | Drug uptake (Kidney [7]): 0.23 mg/kg | Drug uptake (Kidney [8]): 0.27 mg/kg | Drug uptake (Lung [9]): 0.12 mg/kg | Drug uptake (Lung [10]): 0.12 mg/kg | Drug uptake (Liver [11]): 0.57 mg/kg | Drug uptake (Liver [12]): 0.57 mg/kg | Drug uptake (Liver [13]): 1.04 mg/kg | Drug uptake (Tumour [14]): 0.23 mg/kg | Drug uptake (Tumour [15]): 0.23 mg/kg | Drug uptake (Tumour [16]): 0.25 mg/kg | Drug uptake (Tumour [17]): 0.59 mg/kg | Drug uptake (Kidney [18]): 0.22 mg/kg | Drug uptake (Liver [19]): 0.49 mg/kg | Drug uptake (Bone marrow): 0.24 mg/kg | Drug uptake (Spleen): 0.32 mg/kg | Drug uptake (Pancreas): 0.15 mg/kg | Drug uptake (Brain): Not Active | Drug uptake (Liver [20]): 0.65 mg/kg | Drug uptake (Liver [21]): 0.55 mg/kg
SMILES: CC(=O)N[C@H](CCNC(=O)c1cc(NC(=O)c2cc(NC(=O)c3cc(NC(=O)c4nccn4C)cn3C)cn2C)cn1C)C(=O)Nc1cnc(C(=O)Nc2cc(C(=O)Nc3cc(C(=O)Nc4cc(C(=O)NCCCN(C)CCCN[14C](=O)c5cccc([14C](=O)O)c5)n(C)c4)n(C)c3)n(C)c2)n1C
